In ChEMBL document CHEMBL4330069, “Boosting the efficacy of anti-MRSA β-lactam antibiotics via an easily accessible, non-cytotoxic and orally bioavailable FtsZ inhibitor” (Eur J Med Chem, 2019):
Converted amounts (≈) assume the structure as drawn. The source made the active and inactive calls.

Legend:
Staphylococcus aureus [1] = assay: Antibacterial activity against multidrug-resistant Staphylococcus aureus isolate 417 by broth microdilution assay; type: functional
Summary of the method: (§1)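 Broth microdilution MIC per CLSI guidelines against clinical MRSA isolates, for β-lactams and test compound alone and in combination. Compounds were dissolved in DMSO. Growth was read by eye, in duplicate. FIC index = FIC(compound) + FIC(drug); synergy defined as FIC index ≤0.5.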

Staphylococcus aureus [2] = assay: Antibacterial activity against multidrug-resistant Staphylococcus aureus isolate 3332 by broth microdilution assay; type: functional; summary of the method: as §1
Staphylococcus aureus [3] = assay: Antibacterial activity against multidrug-resistant Staphylococcus aureus isolate 254 by broth microdilution assay; type: functional; summary of the method: as §1
Staphylococcus aureus [4] = assay: Antibacterial activity against multidrug-resistant Staphylococcus aureus isolate 3589 by broth microdilution assay; type: functional; summary of the method: as §1
Staphylococcus aureus [5] = assay: Antibacterial activity against multidrug-resistant Staphylococcus aureus isolate 3580 by broth microdilution assay; type: functional; summary of the method: as §1
Staphylococcus aureus [6] = assay: Antibacterial activity against multidrug-resistant Staphylococcus aureus isolate 757 by broth microdilution assay; type: functional; summary of the method: as §1
Staphylococcus aureus [7] = assay: Antibacterial activity against multidrug-resistant Staphylococcus aureus isolate 3267 by broth microdilution assay; type: functional; summary of the method: as §1
Staphylococcus aureus [8] = assay: Antibacterial activity against multidrug-resistant Staphylococcus aureus isolate 3411 by broth microdilution assay; type: functional; summary of the method: as §1
Staphylococcus aureus [9] = assay: Antibacterial activity against multidrug-resistant Staphylococcus aureus isolate 2973 by broth microdilution assay; type: functional; summary of the method: as §1
Staphylococcus aureus [10] = assay: Antibacterial activity against multidrug-resistant Staphylococcus aureus isolate 256 by broth microdilution assay; type: functional; summary of the method: as §1
Staphylococcus aureus [11] = assay: Antibacterial activity against multidrug-resistant Staphylococcus aureus isolate 2901 by broth microdilution assay; type: functional; summary of the method: as §1
Staphylococcus aureus [12] = assay: Antibacterial activity against multidrug-resistant Staphylococcus aureus isolate 1449 by broth microdilution assay; type: functional; summary of the method: as §1
Staphylococcus aureus [13] = assay: Antibacterial activity against multidrug-resistant Staphylococcus aureus isolate 774 by broth microdilution assay; type: functional; summary of the method: as §1
Staphylococcus aureus [14] = assay: Antibacterial activity against multidrug-resistant Staphylococcus aureus isolate 2224 by broth microdilution assay; type: functional; summary of the method: as §1
Staphylococcus aureus [15] = assay: Antibacterial activity against multidrug-resistant Staphylococcus aureus isolate 2728 by broth microdilution assay; type: functional; summary of the method: as §1
Staphylococcus aureus [16] = assay: Antibacterial activity against multidrug-resistant Staphylococcus aureus isolate 85 by broth microdilution assay; type: functional; summary of the method: as §1
Staphylococcus aureus [17] = assay: Antibacterial activity against multidrug-resistant Staphylococcus aureus isolate 200 by broth microdilution assay; type: functional; summary of the method: as §1
Staphylococcus aureus [18] = assay: Antibacterial activity against multidrug-resistant Staphylococcus aureus isolate 1344 by broth microdilution assay; type: functional; summary of the method: as §1
Staphylococcus aureus [19] = assay: Antibacterial activity against multidrug-resistant Staphylococcus aureus ATCC 43300 infected in BALB/C mouse assessed as mouse survival at 50 mg/kg, ip bid measured after 5 days; type: functional, organism-based
Staphylococcus aureus [20] = assay: Antibacterial activity against multidrug-resistant Staphylococcus aureus isolate 1749 by broth microdilution assay; type: functional; summary of the method: as §1
Staphylococcus aureus [21] = assay: Antibacterial activity against multidrug-resistant Staphylococcus aureus isolate 2490 by broth microdilution assay; type: functional; summary of the method: as §1
Staphylococcus aureus [22] = assay: Antibacterial activity against multidrug-resistant Staphylococcus aureus isolate 2516 by broth microdilution assay; type: functional; summary of the method: as §1
Staphylococcus aureus [23] = assay: Antibacterial activity against multidrug-resistant Staphylococcus aureus isolate 231 by broth microdilution assay; type: functional; summary of the method: as §1
Staphylococcus aureus [24] = assay: Antibacterial activity against multidrug-resistant Staphylococcus aureus isolate 2919 by broth microdilution assay; type: functional; summary of the method: as §1
Staphylococcus aureus [25] = assay: Antibacterial activity against multidrug-resistant Staphylococcus aureus isolate 1136 by broth microdilution assay; type: functional; summary of the method: as §1
Staphylococcus aureus [26] = assay: Antibacterial activity against multidrug-resistant Staphylococcus aureus ATCC 43300 infected in BALB/C mouse assessed as mouse survival at 25 mg/kg, ip bid measured on day 4 post infection (reference value: 50%); type: functional
Staphylococcus aureus [27] = assay: Antibacterial activity against multidrug-resistant Staphylococcus aureus isolate 1402 by broth microdilution assay; type: functional; summary of the method: as §1
Staphylococcus aureus [28] = assay: Antibacterial activity against multidrug-resistant Staphylococcus aureus isolate 1717 by broth microdilution assay; type: functional; summary of the method: as §1
Staphylococcus aureus [29] = assay: Antibacterial activity against multidrug-resistant Staphylococcus aureus isolate 2895 by broth microdilution assay; type: functional; summary of the method: as §1
Staphylococcus aureus [30] = assay: Antibacterial activity against multidrug-resistant Staphylococcus aureus isolate 358 by broth microdilution assay; type: functional; summary of the method: as §1

Work on `CO/N=C(\C(=O)N[C@@H]1C(=O)N2C(C(=O)O)=C(COC(N)=O)CS[C@H]12)c1ccco1` [CEFUROXIME] yielded an MIC (Staphylococcus aureus [1]) of 1020 µg/mL (≈ 2410 µM), an MIC (Staphylococcus aureus [2]) of 512 µg/mL (≈ 1210 µM) and an MIC (Staphylococcus aureus [3]) of 1020 µg/mL (≈ 2410 µM). The MIC (Staphylococcus aureus [4]) was 512 µg/mL (≈ 1210 µM), the MIC (Staphylococcus aureus [5]) was 1020 µg/mL (≈ 2410 µM) and the MIC (Staphylococcus aureus [6]) was 32 µg/mL (≈ 75.4 µM). For the same compound, the MIC (Staphylococcus aureus [7]) was 256 µg/mL (≈ 603 µM), the MIC (Staphylococcus aureus [8]) was 1020 µg/mL (≈ 2410 µM) and the MIC (Staphylococcus aureus [9]) was 8 µg/mL (≈ 18.9 µM). For the same compound, the MIC (Staphylococcus aureus [10]) was 256 µg/mL (≈ 603 µM), the MIC (Staphylococcus aureus [11]) was 16 µg/mL (≈ 37.7 µM) and the MIC (Staphylococcus aureus [12]) was 2 µg/mL (≈ 4.71 µM). For the same compound, the MIC (Staphylococcus aureus [13]) was 1020 µg/mL (≈ 2410 µM), the MIC (Staphylococcus aureus [14]) was 8 µg/mL (≈ 18.9 µM) and the MIC (Staphylococcus aureus [15]) was 16 µg/mL (≈ 37.7 µM). The MIC (Staphylococcus aureus [16]) was 8 µg/mL (≈ 18.9 µM), the MIC (Staphylococcus aureus [17]) was 2 µg/mL (≈ 4.71 µM) and the MIC (Staphylococcus aureus [18]) was 256 µg/mL (≈ 603 µM). The Activity (Staphylococcus aureus [19]) was “inactive”, the MIC (Staphylococcus aureus [20]) was 16 µg/mL (≈ 37.7 µM) and the MIC (Staphylococcus aureus [21]) was 32 µg/mL (≈ 75.4 µM). The MIC (Staphylococcus aureus [22]) was 512 µg/mL (≈ 1210 µM), the MIC (Staphylococcus aureus [23]) was 1020 µg/mL (≈ 2410 µM) and the MIC (Staphylococcus aureus [24]) was 16 µg/mL (≈ 37.7 µM). It also gave an MIC (Staphylococcus aureus [25]) of 512 µg/mL (≈ 1210 µM), an Activity (Staphylococcus aureus [26]) of 70% and an MIC (Staphylococcus aureus [27]) of 16 µg/mL (≈ 37.7 µM). It also gave an MIC (Staphylococcus aureus [28]) of 16 µg/mL (≈ 37.7 µM), an MIC (Staphylococcus aureus [29]) of 64 µg/mL (≈ 151 µM) and an MIC (Staphylococcus aureus [30]) of 2 µg/mL (≈ 4.71 µM).
